# Data taken from ChEMBL document CHEMBL4689842, “EUbOPEN Chemogenomics Library wave 1” (2021).
# “And” between values parts separate entries of the source, which are not always exact repeats. Equal values may be shown once.
# System: Fibroblast
# Test: Multiplex assay against human fibroblast
# Assay type: toxicity, cell-based
# In short: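 Imaging took place on a CQ1 microscope at 37°C and 5% CO2 once compound had been added to live cells stained at seeding with Hoechst33342, BioTracker Green Microtubule Cytoskeleton Dye, MitoTracker Red and Annexin V Alexa Fluor 680. CellPathfinder machine-learning gating classed cells as Hoechst high-intensity objects or normal cells, classed normal cells as having healthy, pyknosed or fragmented nuclei, and classed pyknosed cells as mitotic or apoptotic. Tubulin, mitochondrial-mass and membrane-permeability phenotypes are per cents of the healthy-nucleus cells.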
# [1] = 12 h, 1 µM, compound concentration 1 uM, replicate 1
# [2] = 12 h, 1 µM, compound concentration 1 uM, replicate 2
# [3] = 12 h, 10 µM, compound concentration 10 uM, replicate 1
# [4] = 12 h, 10 µM, compound concentration 10 uM, replicate 2
# [5] = 24 h, 1 µM, compound concentration 1 uM, replicate 1
# [6] = 24 h, 1 µM, compound concentration 1 uM, replicate 2
# [7] = 24 h, 10 µM, compound concentration 10 uM, replicate 1
# [8] = 24 h, 10 µM, compound concentration 10 uM, replicate 2
# [9] = 48 h, 10 µM, compound concentration 10 uM, replicate 1
# [10] = 48 h, 10 µM, compound concentration 10 uM, replicate 2
compound,measurement,setting,value
COc1cc2nccc(Oc3ccc(NC(=O)Nc4cc(C)on4)c(Cl)c3)c2cc1OC.O,Population Apoptotic (%),[1],66% and 58%
same,Population Fragmented Nuclei (%),[1],38% and 29%
same,Population Healthy Nuclei (%),[1],45% and 54%
same,Population Hoechst High Intensity Objects (%),[1],11% and 12%
same,Population Membrane Permeable-Phenotype (%),[1],10% and 8%
same,Population Mitochondria Different-Phenotype (%),[1],10%
same,Population Mitotic Cells (%),[1],33% and 41%
same,Population Normal (%),[1],88% and 87%
same,Population Pyknosed Nuclei (%),[1],16%
same,Population Tubulin-Different-Phenotype (%),[1],13%
same,Total Cell Count,[1],229 and 203
same,Population Apoptotic (%),[2],40% and 50%
same,Population Fragmented Nuclei (%),[2],63% and 48%
same,Population Healthy Nuclei (%),[2],28% and 18%
same,Population Hoechst High Intensity Objects (%),[2],33% and 40%
same,Population Membrane Permeable-Phenotype (%),[2],27% and 28%
same,Population Mitotic Cells (%),[2],60% and 50%
same,Population Normal (%),[2],66% and 59%
same,Population Tubulin-Different-Phenotype (%),[2],38% and 57%
same,Total Cell Count,[2],95 and 62
same,Population Apoptotic (%),[3],47%
same,Population Fragmented Nuclei (%),[3],30%
same,Population Healthy Nuclei (%),[3],31%
same,Population Hoechst High Intensity Objects (%),[3],13%
same,Population Membrane Permeable-Phenotype (%),[3],17%
same,Population Mitochondria Different-Phenotype (%),[3],31%
same,Population Mitotic Cells (%),[3],52%
same,Population Normal (%),[3],86%
same,Population Pyknosed Nuclei (%),[3],37%
same,Population Tubulin-Different-Phenotype (%),[3],77%
same,Total Cell Count,[3],163
same,Population Apoptotic (%),[4],71%
same,Population Fragmented Nuclei (%),[4],11%
same,Population Healthy Nuclei (%),[4],75%
same,Population Hoechst High Intensity Objects (%),[4],3%
same,Population Membrane Permeable-Phenotype (%),[4],36%
same,Population Mitochondria Different-Phenotype (%),[4],97%
same,Population Mitotic Cells (%),[4],28%
same,Population Normal (%),[4],96%
same,Population Pyknosed Nuclei (%),[4],12%
same,Population Tubulin-Different-Phenotype (%),[4],97%
same,Total Cell Count,[4],58
same,Population Apoptotic (%),[5],76% and 68%
same,Population Fragmented Nuclei (%),[5],41% and 26%
same,Population Healthy Nuclei (%),[5],39% and 59%
same,Population Hoechst High Intensity Objects (%),[5],15% and 11%
same,Population Membrane Permeable-Phenotype (%),[5],3% and 0%
same,Population Mitochondria Different-Phenotype (%),[5],42%
same,Population Mitotic Cells (%),[5],23% and 32%
same,Population Normal (%),[5],84% and 88%
same,Population Pyknosed Nuclei (%),[5],19% and 14%
same,Total Cell Count,[5],231 and 198
same,Population Apoptotic (%),[6],25%
same,Population Fragmented Nuclei (%),[6],58% and 53%
same,Population Healthy Nuclei (%),[6],34% and 19%
same,Population Hoechst High Intensity Objects (%),[6],35% and 29%
same,Population Membrane Permeable-Phenotype (%),[6],10% and 22%
same,Population Mitotic Cells (%),[6],75%
same,Population Normal (%),[6],64% and 70%
same,Total Cell Count,[6],85 and 67
same,Population Apoptotic (%),[7],57%
same,Population Fragmented Nuclei (%),[7],29%
same,Population Healthy Nuclei (%),[7],40%
same,Population Hoechst High Intensity Objects (%),[7],19%
same,Population Membrane Permeable-Phenotype (%),[7],11%
same,Population Mitochondria Different-Phenotype (%),[7],53%
same,Population Mitotic Cells (%),[7],42%
same,Population Normal (%),[7],80%
same,Population Pyknosed Nuclei (%),[7],29%
same,Population Tubulin-Different-Phenotype (%),[7],86%
same,Total Cell Count,[7],158
same,Population Apoptotic (%),[8],92%
same,Population Fragmented Nuclei (%),[8],16%
same,Population Healthy Nuclei (%),[8],60%
same,Population Hoechst High Intensity Objects (%),[8],3%
same,Population Membrane Permeable-Phenotype (%),[8],67%
same,Population Mitochondria Different-Phenotype (%),[8],100%
same,Population Mitotic Cells (%),[8],7%
same,Population Normal (%),[8],96%
same,Population Pyknosed Nuclei (%),[8],23%
same,Population Tubulin-Different-Phenotype (%),[8],97%
same,Total Cell Count,[8],58
same,Population Apoptotic (%),[9],76%
same,Population Fragmented Nuclei (%),[9],33%
same,Population Healthy Nuclei (%),[9],47%
same,Population Hoechst High Intensity Objects (%),[9],22%
same,Population Membrane Permeable-Phenotype (%),[9],10%
same,Population Mitochondria Different-Phenotype (%),[9],60%
same,Population Mitotic Cells (%),[9],23%
same,Population Normal (%),[9],77%
same,Population Pyknosed Nuclei (%),[9],18%
same,Population Tubulin-Different-Phenotype (%),[9],83%
same,Total Cell Count,[9],148
same,Population Apoptotic (%),[10],62%
same,Population Fragmented Nuclei (%),[10],36%
same,Population Healthy Nuclei (%),[10],54%
same,Population Hoechst High Intensity Objects (%),[10],10%
same,Population Membrane Permeable-Phenotype (%),[10],0%
same,Population Mitochondria Different-Phenotype (%),[10],75%
same,Population Mitotic Cells (%),[10],37%
same,Population Normal (%),[10],89%
same,Population Pyknosed Nuclei (%),[10],9%
same,Population Tubulin-Different-Phenotype (%),[10],95%
same,Total Cell Count,[10],98
